# Screening results deposited in PubChem by Johns Hopkins Ion Channel Center.
# MrgX1 antag = blocks BAM8-22 activation of human MrgX1 receptor; MRGX1-HEK293 calcium flux, Fluo-4, BAM8-22 antagonism; stronger effect = lower value; B-score at 10 µM; 310,000 compounds, 1.3% hits; AID 588676;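 active = calcium-response B-score plate-corrected more than 3 library SD below zero, starting fluorescence within 5 deviations, no agonist response on first addition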;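 note: peak minus trough fluorescence over baseline after final BAM8-22 challenge near maximal dose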
# Target sequence (Q96LB2 whole entry, looked up): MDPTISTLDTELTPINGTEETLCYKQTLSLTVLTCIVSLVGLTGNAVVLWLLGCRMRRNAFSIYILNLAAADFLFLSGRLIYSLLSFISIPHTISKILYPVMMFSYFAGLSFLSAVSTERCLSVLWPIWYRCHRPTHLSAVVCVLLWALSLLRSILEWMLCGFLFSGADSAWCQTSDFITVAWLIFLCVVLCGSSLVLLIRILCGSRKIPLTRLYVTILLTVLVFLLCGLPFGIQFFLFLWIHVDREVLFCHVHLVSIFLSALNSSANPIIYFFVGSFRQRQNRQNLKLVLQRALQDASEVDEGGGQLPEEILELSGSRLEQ
# MrgX1 ag = activates human MrgX1 receptor signaling; Q96LB2; MrgX1-HEK293 cells, Fluo-4 calcium fluorescence, agonist mode; stronger effect = higher value; B-score at 10 µM; 310,000 compounds, 0.44% hits; AID 588627;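 active = calcium response B-score plate-corrected fluorescence ratio at least 3 library SD, with starting fluorescence B-score inside 5 SD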
#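 System: HEK293 cells stably expressing human MrgX1 receptor; Dosing: test compound in the initial addition of three; Schedule: overnight plating, then 30 min 37 °C plus 30 min room-temperature dye loading; Detection: kinetic calcium dye fluorescence, Fluo-4 NW; Controls: per-plate positive and negative controls for Z′ factor.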
# MrgX1 allo act = human MrgX1 positive allosteric modulation, primary screen | MrgX1-HEK293, Fluo-4 calcium flux, FDSS; stronger effect = higher value | B-score at 10 µM | Q96LB2 | 310,000 compounds, 0.63% hits;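 active = plate-corrected calcium response at least 3 library SD above typical, normal starting fluorescence, not activating the receptor alone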;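 note: compound read alongside a low EC10 to EC30 dose of BAM8-22 agonist; peak minus trough fluorescence over baseline measured at the second addition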
# RGS4 act = potentiators or activators of RGS4. 310,000 compounds, 0.92% hits. B-score at 10 µM. HEK293 M3R/inducible RGS4, carbachol calcium flux Fluo4; stronger effect = lower value;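 active = B-score of the integrated calcium signal more than 4 SD below the library mean, with starting fluorescence not abnormally high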;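 note: negative B-score means reduced calcium response which marks RGS4 activation or potentiation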
#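 Assay system: Inducible-RGS4 HEK293 cells carrying M3 receptor | Schedule: Compound preincubation 20 min at room temperature before agonist | Signal: Kinetic calcium fluorescence imaging with Fluo4-AM dye, 2 µM | Read-out basis: B score from integrated fluorescence ratio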
# RGS4 inh = human RGS4 inhibition | B-score at 10 µM | P49798 | HEK293 M3R/RGS4 inducible, Fluo-4 calcium flux; stronger effect = higher value; triggered by carbachol at its EC20 | 310,000 compounds, 0.45% hits;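 active = B-score, a plate-corrected calcium signal, over three deviations above library mean, with baseline fluorescence within five deviations of library mean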;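 note: RGS4 expression induced by doxycycline in cells with stable M3 receptor; B-score is computed from the integrated fluorescence ratio over baseline after carbachol; higher B-score means a larger calcium signal and so more RGS4 inhibition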
# Target sequence (P49798 whole entry, looked up): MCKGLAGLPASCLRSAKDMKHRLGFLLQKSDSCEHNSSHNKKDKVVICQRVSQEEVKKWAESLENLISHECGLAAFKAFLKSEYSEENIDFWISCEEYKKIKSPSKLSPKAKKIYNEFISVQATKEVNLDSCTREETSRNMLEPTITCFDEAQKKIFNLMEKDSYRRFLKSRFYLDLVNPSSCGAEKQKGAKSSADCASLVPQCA
# An asterisk follows results filed as active; i = inactive; . = no result shown. In the library only some 3.5% were active in any assay of this set; here they are far more common.
SMILES,MrgX1 antag,MrgX1 ag,MrgX1 allo act,RGS4 act,RGS4 inh
Cc1ccc([N+](=O)[O-])c(OCCn2cnc3ccccc32)c1,i,i,10*,i,i
CN1CCc2c(sc3nc(SCC(N)=O)n(-c4ccccc4)c(=O)c23)C1,i,i,i,i,i
N#CC1CC(c2ccc([N+](=O)[O-])cc2)=NN1c1ccc([N+](=O)[O-])cc1 (stereo not given),-6.2*,i,i,i,i
COc1cc(N2N=C(c3ccccc3)CC2c2ccccc2)c(C=O)cc1C=O (stereo not given),i,i,i,i,i
O=C(O)c1cc(-c2ccc3c(c2)OCCO3)n[nH]1,i,i,i,i,i
COc1ccc(Cl)cc1NC(=O)C(C)N1CCN(c2ccccn2)CC1 (stereo not given),i,i,i,i,i
C/C(=N\NC(=O)c1c(-c2ccccc2Cl)noc1C)c1cccc(NC(=O)C(C)C)c1,i,i,i,i,i
COc1cc(S(=O)(=O)N2CCN(C(=O)c3ccco3)CC2)ccc1Cl,i,i,i,i,i
CC(=O)N1CC2([N+](=O)[O-])CN(C(C)=O)CC([N+](=O)[O-])(C1)C2(C)C,i,i,i,i,i
COc1ccc(CCC(C)NCC(C)c2ccccc2)cc1 (stereo not given),i,i,i,i,i
N#C[C@H]1C2OC2c2ccccc2N1C(=O)c1ccccc1 (stereo not given in full),-7.9*,i,i,i,i
Cc1cc2oc(=O)cc(CN3CCN(Cc4ccc5c(c4)OCO5)CC3)c2cc1C,i,i,i,i,i
COc1ccc(/C=N/Nc2nc(Nc3ccccc3)nc(N3CCCC3)n2)cc1,-5.9*,i,i,i,i
CN1OC(Cn2cc(C#N)c(=O)n(C)c2=O)CC1c1ccccc1 (stereo not given),-5.8*,i,i,i,i
CC(=O)Nc1ccccc1OCC(=O)c1cc(C)n(Cc2cccs2)c1C,i,48*,i,i,i
CCc1ccccc1NC(=O)CN(C)C(=O)Cn1cc(C(F)(F)F)cc(Cl)c1=O,i,i,i,i,i
COc1cc([N+](=O)[O-])cc(/C=N/NC(=O)c2cc(-c3ccccc3)nc3ccccc23)c1O,i,i,10*,i,i
Cc1ccccc1S(=O)(=O)Cc1ccc(C(=O)NC(C)c2ccc3c(c2)OCCO3)o1 (stereo not given),i,i,i,i,i
O=C(NCc1ccco1)c1sc(=S)n2c1[nH]c(=O)c1ccccc12,i,57*,i,i,i
O=C(NCCN1CCOCC1)c1ccc2c(c1)N(Cc1ccc(Cl)cc1)C(=O)CS2,i,i,i,-7.3*,i
COc1ccc(CC(=O)NCC2CCCN(Cc3cc(OC)cc(OC)c3)C2)cc1 (stereo not given),i,i,i,i,i
C=CCn1c(SCc2nc3ccccc3c(=O)[nH]2)nc2scc(C3CC3)c2c1=O,i,i,i,i,i
CCCCCCN1C=CC(=C/C=C(\C#N)C(=O)OCC)C=C1,i,64*,i,i,i
Cc1ccsc1C(=O)NN=C1CCCCCC1,i,i,i,i,i
CC1=CC(=Nc2c(C)n(C)n(-c3ccccc3)c2=O)C=CC1=O,i,i,i,i,11*
SMILES,MrgX1 antag,MrgX1 ag,MrgX1 allo act,RGS4 act,RGS4 inh
O=C(c1cc(COc2ccc(F)cc2Cl)on1)N1CCC(c2ccncc2)CC1,i,i,i,i,i
O=C(/C=C/c1ccc(O)c(O)c1)NC(=O)c1ccccc1O,-7.8*,i,i,i,i
Cn1nc(C(F)(F)F)c(-c2ccc(F)cc2)c1NC(=O)Nc1ccc(F)cc1,-5.4*,i,i,i,i
COc1cc(/C=C2\N=C(c3ccccc3)OC2=O)ccc1OC(C)=O,i,i,i,i,i
O=C(NCc1ccccc1)C(c1ccco1)N(C(=O)c1ccccn1)c1ccc(F)cc1 (stereo not given),i,i,i,i,i
CC(=O)n1c(-c2ccccc2)c(CO)c2ccccc21,i,i,22*,i,i
CCOc1ccc(S(=O)(=O)NCCC(=O)N2CC(C)CC(C)C2)cc1 (stereo not given),i,i,i,i,i
Cc1ncoc1C(=O)N1CCCC(C(=O)c2ccc(Oc3ccccc3)cc2)C1 (stereo not given),i,i,i,i,i
CCOC(=O)C(CC)(CCC(=O)O)c1csc(Nc2ccc(C)cc2)n1 (stereo not given),-7.4*,i,i,i,i
C=CCN(c1ccc(C(=O)Nc2cccc([N+](=O)[O-])c2)cc1)S(C)(=O)=O,i,i,i,i,i
CC(=O)N1CCN(C(=O)c2cc(S(=O)(=O)N(C)c3ccc(F)cc3)ccc2Cl)CC1,i,i,i,i,i
COc1ccc([N+](=O)[O-])c(S(=O)(=O)c2ccccc2)n1,-6.2*,i,i,i,i
O=C(NCc1ccc(F)cc1)C(c1ccccc1)N(CC1CCCO1)C(=O)Cn1nnc2ccccc21 (stereo not given),i,i,i,i,i
COCCn1c(SCC(=O)NCc2ccc(OC)c(OC)c2)nc2ccccc21,i,i,i,i,i
N#C/C(=C\c1ccc([N+](=O)[O-])o1)c1nc2ccccc2[nH]1,-4.5*,i,i,i,i
CCN(Cc1ccccc1)c1ccc(/C=C(\C#N)c2ccccn2)cc1,i,i,i,i,i
COc1ccc(CNC(=O)CN(Cc2ccccc2)S(=O)(=O)c2ccc(Cl)cc2)cc1,-4.9*,i,i,i,i
Cc1sc2ncnc(N/N=C/c3ccc(O)cc3)c2c1C,i,i,i,i,i
CSc1ccc(S(=O)(=O)Nc2ccc(NC(C)=O)cc2)cc1,i,i,i,i,i
O=C(CSc1nnc(CNC(=O)c2ccc(F)cc2)o1)NCc1ccccc1Cl,i,i,i,i,i
COc1ccc(N2CCCC2=N)c(OC)c1,i,i,i,i,i
CC(=O)Nc1ccc(NC(=O)CCC(=O)OCC(=O)c2ccc(C)c([N+](=O)[O-])c2)cc1,-5.6*,i,i,i,i
NC(=O)[C@@H]1CCNc2c(I)cc([N+](=O)[O-])cc2C(=O)N[C@@H](CCC(=O)O)C(=O)N[C@@H](CO)C(=O)N1,-6.5*,i,i,.,.
